pPAFAH inh: pPAFAH (human) enzyme inhibition; recombinant pPAFAH, FP-rhodamine probe fluorescence polarization; inhibition, % at 3.39 µM; 330,000 compounds, 1.5% hits;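 active = inhibition above the mean inhibition across the screen plus 3 SD, cut at about 25% in these data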;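 also: inhibitors block binding of the rhodamine activity-based probe so polarization drops; 0% = enzyme with DMSO and 100% = wells lacking pPAFAH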
PAFAH1B2 FP inh: blocks human PAF acetylhydrolase 1b catalytic subunit 2; P68402; recombinant PAFAH1B2, FP-rhodamine activity probe, fluorescence polarization; inhibition, % at 3.39 µM; 340,000 compounds, 1.2% hits;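 active = inhibition above the mean of all tested compounds plus 3 SD, cut at about 24% in these data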;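 also: 0% = enzyme with DMSO and 100% = wells lacking PAFAH1B2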
Target sequence (P68402 whole entry, looked up): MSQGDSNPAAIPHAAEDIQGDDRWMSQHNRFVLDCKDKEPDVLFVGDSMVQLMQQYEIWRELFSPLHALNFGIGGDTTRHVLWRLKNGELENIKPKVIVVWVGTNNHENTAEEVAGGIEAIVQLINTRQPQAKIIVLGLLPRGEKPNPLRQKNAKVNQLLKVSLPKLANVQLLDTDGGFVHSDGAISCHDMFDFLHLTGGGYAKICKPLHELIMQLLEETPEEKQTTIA
PAFAH2 FP inh: inhibitors of human PAFAH2; 340,000 compounds, 0.99% hits; inhibition, % at 3.39 µM; AID 492956; recombinant PAFAH2, FP-rhodamine activity probe, fluorescence polarization; Q99487;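 active = inhibition above the mean over all tested compounds plus 3 SD, cut at about 30% in these data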;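 also: inhibitors block probe labeling of enzyme so polarization drops; 0% = enzyme with DMSO and 100% = wells lacking PAFAH2 protein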
mABHD4 FP: inhibitors of mouse ABHD4. inhibition, % at 8.92 µM. 370,000 compounds, 0.54% hits. purified mABHD4, FP-Rh probe fluorescence polarization;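 active = inhibition exceeding the mean over every tested compound plus 3 SD, cut at about 30% in these data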;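 also: 0% = plate median of compound wells and 100% = S159A mutant with DMSO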
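System: mouse ABHD4 enzyme, wild type / Medium: HEPES pH 7.0, NaCl, Pluronic buffer / Reagent: FP-Rh activity-based fluorescent probe / Control set: S159A mutant high control, sample median low control / Detection: fluorescence polarization with parallel and perpendicular emission, 525/598 nm / Schedule: 45 min + 60 min at 25 °C / Compound dosing: 8.92 µM, single dose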
HTRA1 inh: HTRA1 (human) protease inhibition; inhibition, % at 5.96 µM; 340,000 compounds, 0.5% hits; AID 504803; recombinant HTRA1, FP-rhodamine activity-based probe, fluorescence polarization; in the data active = inhibition above about 36%;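 also: 0% = enzyme with DMSO and 100% = wells lacking enzyme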
PAFAH1B3 inh: inhibitors of human PAFAH1B3; Q15102; recombinant PAFAH1B3, FP-rhodamine probe, fluorescence polarization; inhibition, % at 3.39 µM; 340,000 compounds, 0.28% hits; AID 492972;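 active = inhibition above the screen-wide average of all tested compounds plus 3 SD, cut at about 25% in these data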;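 also: 0% = enzyme with DMSO only and 100% = wells lacking PAFAH1B3 protein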
Target sequence (Q15102 whole entry, looked up): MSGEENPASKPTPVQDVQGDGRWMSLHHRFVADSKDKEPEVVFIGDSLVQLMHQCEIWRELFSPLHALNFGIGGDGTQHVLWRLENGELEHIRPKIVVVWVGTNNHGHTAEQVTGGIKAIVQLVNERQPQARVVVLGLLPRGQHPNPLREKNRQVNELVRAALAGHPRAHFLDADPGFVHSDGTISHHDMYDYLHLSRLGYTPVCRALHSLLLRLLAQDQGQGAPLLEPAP
Numbers without * were called inactive; x = no result shown. Hits are enriched below; roughly 2.8% of the tested compounds scored in any of these assays.

SMILES	pPAFAH inh	PAFAH1B2 FP inh	PAFAH2 FP inh	mABHD4 FP	HTRA1 inh	PAFAH1B3 inh
O=C1c2ccccc2C(=O)c2c([N+](=O)[O-])ccc(O)c21	27*	43*	40*	10	36	64*
COc1cccc(CN(C)C(=O)c2ccc(COc3ccc(Cl)cc3)cc2)c1OC	8	25*	-7	3	-33	-3
Cc1ccc(S(=O)(=O)N2CCOCC2)cc1NC(=O)COC(=O)CNC(=O)c1ccc(Oc2ccccc2)cc1	28*	-2	4	-7	-7	4
Cc1cc(-c2cc(NC(=O)Cc3c(C)[nH]c4ccccc34)ccc2N(C)c2cccnc2)ccc1F	x	x	x	27	x	x
C[C@H](O)[C@@H]1CN2CCc3c([nH]c4c(-c5ccccc5)cccc34)[C@@H]2C[C@@H]1N(C)CC1CCCCC1	x	x	x	2	x	x
CCOC(=O)c1c(-c2ccc(OC)cc2)oc2ccc(O)cc12	31*	0	-2	-6	-35	-7
N#Cc1c(NC(=O)Cn2c(=O)oc3ccccc32)oc(-c2ccccc2)c1-c1ccccc1	22	40*	15	-12	-39	-8
Cc1cccc(C)c1NC(=O)CN(C)C(=O)c1cc([N+](=O)[O-])ccc1N1CCOCC1	4	1	-3	6	1	-2
O=C(NNC(=O)C12CC3CC(CC(C3)C1)C2)c1ccccc1O	5	36*	63*	0	19	14
CCOC(=O)[C@@]12CCCC3=C1N(CCC3)C(=O)[C@H]2CC(=O)N1CCN(C(=O)C2CC2)CC1	x	x	x	0	x	x
CCN(CC)S(=O)(=O)c1ccc(N2CCOCC2)c(NC(=O)c2cccc3ccccc23)c1	9	-1	7	7	-23	-3
Cc1ccc(Oc2ccc(S(=O)(=O)Nc3ccc(C(=O)O)cc3)cc2)cc1	29*	7	-3	-53	-6	0
O=C(CN1CCN(Cc2ccccc2)CC1)N/N=C\c1c2ccccc2cc2ccccc12	x	x	x	5	x	x
CCOc1ccc(NC(=S)Nc2ccc3nsnc3c2)cc1	18	34*	52*	-2	31	54*
O=C(c1ccc2c(=O)n(Cc3ccccc3)c(=S)[nH]c2c1)N1CCCC1	9	26*	7	-3	1	6
CC(C)(C)OC(=O)N1CCC(N[C@@H](Cc2c[nH]c3ccccc23)C(=O)NCCc2c[nH]c3ccccc23)(C(=O)NC2CCCCC2)CC1	x	x	x	-8	x	x
COc1ccc(-n2c(C)cc(C(=O)CN3C(=O)NC4(CCCc5sccc54)C3=O)c2C)cc1 (configuration not stated)	25*	3	5	-10	-39	1
Cc1ccccc1Cn1cc(COC(=O)Nc2ccc(F)cc2)nn1	x	x	x	-1	x	x
O=S(=O)(Nc1cc(Sc2cccc3cccnc23)c(O)c2ccccc12)c1ccc(F)cc1	34*	x	x	38*	x	x
COCCNC(=O)c1onc(CSc2ccc(Cl)cc2)c1C(=O)O	4	28*	10	4	-2	6
Cc1ccc(NC(=O)c2cc(S(=O)(=O)N3CCCCC3)ccc2N2CCOCC2)cc1S(=O)(=O)N(C)C	x	27*	28	-4	3	26*
CC(C)n1nnnc1C1(C)Cn2nccc2C(=O)N1Cc1cccc(C(F)(F)F)c1 (configuration not stated)	x	x	x	5	x	x
CCCn1c(=O)c2ccccc2n2c(Sc3nnnn3-c3ccccc3)nnc12	27*	-3	-7	5	7	8
O=[N+]([O-])c1cccc(S(=O)(=O)NCCc2cccs2)c1	6	10	4	2	-1	6
CC(C)c1ccc(-c2nc(N3CCOCC3)[nH]c(=O)c2C#N)cc1	4	33*	0	-2	8	7
SMILES	pPAFAH inh	PAFAH1B2 FP inh	PAFAH2 FP inh	mABHD4 FP	HTRA1 inh	PAFAH1B3 inh
O=C(COC(=O)c1ccccc1)NCC1CCCO1 (configuration not stated)	2	0	17	3	5	15
O=C(O)c1ncn(Cc2ccc(Br)cc2)c1C(=O)O	1	25*	9	-4	7	8
CCN1CCc2c(sc(NC(=O)Nc3ccc(Cl)c(Cl)c3)c2C(N)=O)C1	33*	8	-6	7	28	10
O=C1CN(C(=O)COC(=O)c2ccc([N+](=O)[O-])s2)c2ccccc2N1	14	14	32*	x	33	46*
CCOc1cc(N(CC)CC)ccc1/C=C(/C#N)c1nc2ccccc2[nH]1	27*	13	14	15	10	15
COc1ccc(NC(=S)Nc2ccc3nc(C)c(C)nc3c2)cc1	1	4	4	4	10	7
Oc1c(Cl)cc(Cl)cc1C=Nc1ccccc1N1CCCC1	30*	x	x	x	x	x
COc1ccc(S(=O)(=O)Nc2ccccc2C(=O)N2CCOCC2)cc1C	-5	2	-11	3	11	1
Cc1cnc(C(=O)OCC(=O)Nc2ccc(Cl)cn2)cn1	-7	1	7	2	0	-1
CC(=O)N1C(C)(C)CC(=NOC(=O)c2ccc(C)cc2)CC1(C)C	25*	0	83*	4	-5	10
CCNC(=O)N(C)[C@H]1C[C@H]2c3[nH]c4cccc(-c5cccc(F)c5)c4c3CCN2C(=O)[C@H]1[C@H](C)O	x	x	x	3	x	x
N#Cc1c(SCC(=O)Nc2cccc(F)c2)sc2c(O)cc(=O)[nH]c12	30*	8	15	-40	-20	18
CCCc1cc(=O)[nH]c2nnc(SCC(=O)NC3CCCC3)n12	6	1	2	-4	1	1
Cc1nc(-c2cccc(S(=O)(=O)N3CCC(C)CC3)c2)cs1	1	30*	3	-4	-15	1
NS(=O)(=O)c1ccc(NC(=O)CSc2nc3ccccc3n2-c2ccccc2)cc1	32*	-3	-15	-28	-10	-15
CCCCC(CC)c1nnc(NC(=O)c2cccs2)s1 (configuration not stated)	x	27*	7	-5	-3	15
COC(=O)c1cc(-c2ccccc2OC)c(=O)n2c1CCC2	x	x	x	2	x	x
O=C(CN1C(=O)c2ccccc2C1=O)NCc1ccc(F)cc1	-2	2	1	5	6	9
Cc1ccc(NC(=O)CN(C)C(=O)c2ccc3[nH]c4c(c3c2)CC(C)CC4)cc1 (configuration not stated)	4	48*	-2	2	-8	7
COc1ccc(C(NC(=O)C(C)C)c2ccc3cccnc3c2O)cc1 (configuration not stated)	5	-1	2	11	34	5
CN1CCCCC(NC(=O)c2ccccc2)C1=O (configuration not stated)	x	x	x	-5	x	x
O=S(=O)(Nc1cccc2ccccc12)c1cccs1	9	0	1	4	-1	5
